Source: PubChem BioAssay (several laboratories)
procasp3 activ: procaspase-3 (human) activation | P42574 | recombinant procaspase-3 D3A, Ac-DEVD-pNA absorbance 405 nm | activation, % at 8.5 µM | actives 0.11% (n = 330,000) | AID 463141;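 active = activation above the mean of all tested compounds plus 3 SD, cut at about 21% in these data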;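 also: 0% = DMSO alone and 100% = DMSO wells spiked with extra 5 µM PC-3 D3A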
Target sequence (P42574 whole entry D9A/D28A/D175A): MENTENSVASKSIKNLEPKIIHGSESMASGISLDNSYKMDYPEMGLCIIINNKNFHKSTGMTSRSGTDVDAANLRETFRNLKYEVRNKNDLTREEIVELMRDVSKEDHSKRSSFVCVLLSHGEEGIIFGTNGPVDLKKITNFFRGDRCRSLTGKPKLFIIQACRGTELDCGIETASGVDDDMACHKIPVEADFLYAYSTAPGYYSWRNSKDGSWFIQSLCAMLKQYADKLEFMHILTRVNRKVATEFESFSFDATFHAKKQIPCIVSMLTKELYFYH
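Assay system – Procaspase-3 D3A mutant · Benchmarks – DMSO low control, extra-enzyme high control · Technique – 405 nm absorbance of p-nitroaniline, reads at 0 and 120 min · Doses – 8.5 µM nominal · Measure – % activation between DMSO and enzyme-spiked controls · Also added – Ac-DEVD-pNA chromogenic peptide substrate · Schedule – 1 h compound preincubation, 2 h substrate hydrolysis at 25 °C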
PolyA inhibitor: yeast polyadenylation inhibition; S. cerevisiae SKY197-pL101 polyadenylation reporter, beta-gal luminescence; efflux-impaired pdr1/pdr3 knockout yeast; score 100 = 6 SD above DMSO; AID 1875; activity score, % at 12 µM; actives 0.02% (n = 300,000);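 active = lowest replicate activity score at least 50, where 100 means six control SD above control mean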;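 also: yeast exposed to compound for 9 h at 30 °C; higher score means more reporter readthrough which indicates perturbed polyadenylation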
AHR act: human AHR activation; P35869; AHR-responsive luciferase reporter cells, luminescence; activation, % at 5 µM; actives 2.5% (n = 320,000); AID 2796; in the data active = activation above about 47%;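 also: 0% = vehicle wells and 100% = reference agonist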
procasp7 counter: counter-screen: procaspase-7 (human) activation; P55210; recombinant procaspase-7, Ac-DEVD-pNA absorbance 405 nm; D23A/D198A/D206A triple mutant, cannot self-cleave; scale: DMSO 0, 5 µM enzyme 100; activation, % at 8.5 µM; actives 0.093% (n = 330,000); AID 463210;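 active = percent activation above the screen-wide mean plus 3 SD, cut at about 25% in these data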
Target sequence (P55210 whole entry D23A/D198A/D206A): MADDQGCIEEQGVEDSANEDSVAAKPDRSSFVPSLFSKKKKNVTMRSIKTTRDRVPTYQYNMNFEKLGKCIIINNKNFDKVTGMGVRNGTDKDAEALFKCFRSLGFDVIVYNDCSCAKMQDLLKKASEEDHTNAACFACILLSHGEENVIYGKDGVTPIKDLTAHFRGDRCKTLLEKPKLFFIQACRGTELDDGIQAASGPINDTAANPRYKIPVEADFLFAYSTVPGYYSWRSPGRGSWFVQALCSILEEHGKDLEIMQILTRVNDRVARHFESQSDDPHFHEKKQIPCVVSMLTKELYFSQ
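System: Uncleavable procaspase-7 mutant enzyme; Amount: 2 µM procaspase-7 mutant as dispensed; Schedule: 1 h compound preincubation, 2 h substrate cleavage, 25 °C; Measured by: 405 nm absorbance of p-nitroaniline; Evaluation: percent activation from buffer-corrected 0–120 min absorbance change; Control set: low DMSO alone, high DMSO plus 5 µM PC-7.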
The depositor's hits bear a star; u = inconclusive; x = not tested or not shown. A selection: hits, their analogues and other compounds. The true share with any hit is near 2.6%.

SMILES	procasp3 activ	PolyA inhibitor	AHR act	procasp7 counter
Cc1c(Cl)cccc1NC(=S)N=Nc1c(O)n(CN2CCOCC2)c2ccccc12	1.5	x	53.1*	12.8
Cc1nn(-c2ccccn2)c2nc(-c3cccs3)cc(C(=O)NCc3ccco3)c12	-4.9	26.5	-3.4	-12.7
COc1cc2c(cc1NC(=O)C(C)OC(=O)c1ccc(S(=O)(=O)Nc3ccccc3Cl)cc1)oc1ccccc12 (stereo not drawn)	-2.9	-3.3	78.2*	2.0
CN(CC(=O)Nc1c(Cl)cccc1Cl)C(=O)CNC(=O)c1ccc2ccccc2c1	-0.3	16.9	3.0	0.1
O=S(=O)(NCCc1csc(-c2cccnc2)n1)c1cccs1	-4.7	-6.6	68.7*	0.2
COc1ccccc1-n1cnnc1SCC(=O)NCC1CCCO1 (stereo not drawn)	3.1	-4.5	-1.0	2.6
COc1cccc(N2CCN(C(=O)CN3C(=O)NC(C)(c4ccc5ccccc5c4)C3=O)CC2)c1 (stereo not drawn)	2.7	6.5	4.0	3.3
Cc1ccc(NC(=O)CN(C)C2CCCCC2)cc1Cl	x	7.6	x	x
Clc1ccc(-c2n[nH]c3c2Cc2ccccc2-3)cc1Cl	8.3	-7.3	59.7*	14.0
CCOc1nc2cnccc2n(CC(=O)Nc2ccccc2C(=O)OC)c1=O	8.7	-16.2	7.2	-8.8
COc1ccc(-c2cc3cc(OC)c(OC)cc3c(C)n2)cc1	-1.7	3.0	81.8*	5.6
COc1ccc(C(CNC(=O)c2oc3ccccc3c2C)N2CCCC2)cc1 (stereo not drawn)	-1.7	x	47.5*	10.2
CCN(CC)c1ccc(-c2nnc(SCC(=O)Nc3ccccc3C#N)n2-c2ccccc2)cc1	-4.7	-7.3	18.0	6.0
Cc1cc(C)c2nc(/N=C(\N)NC(=O)Nc3ccccc3)nc(C)c2c1	-5.8	2.1	70.3*	5.5
O=C(Nc1c(C(=O)Nc2cccc(F)c2)oc2ccccc12)c1ccc2c(c1)OCO2	-0.6	-1.4	5.0	11.5
COc1cc([N+](=O)[O-])ccc1NC(=O)c1cccc(NC(=O)C(C)C)c1	4.8	10.1	47.5*	5.5
COc1cc(/C=C/c2nc(-c3ccccc3O)n[nH]2)cc(OC)c1OC	-0.9	-6.2	9.0	-47.1
Cc1ccc(N/N=C/c2ccncc2)cc1	2.4	-27.7	50.8*	5.8
Brc1ccc(-c2csc(-c3c[nH]c4ccccc34)n2)cc1	9.4	-21.9	78.4*	4.2
COc1cc(CNCCc2ccc(S(N)(=O)=O)cc2)ccc1OCC(=O)NC(C)(C)C	6.8	-10.4	49.0*	3.0
CC(C)(C)NC(=O)C(OC(=O)c1cccs1)c1ccc(F)cc1 (stereo not drawn)	2.2	-10.0	-0.2	8.5
COc1cccc(-c2ncc3ccccc3c2COC(=O)c2ccc(C(F)(F)F)cc2)c1	8.0	x	3.6	6.6
COc1cc(Cl)c(C)cc1NC(=O)c1ccc2c(c1)OCO2	1.0	19.1	73.5*	3.9
CCc1ccccc1NC(=O)c1cc2sccc2n1C	8.6	0.6	64.1*	-1.2
O=[N+]([O-])c1ccccc1-c1cc(-c2ccccc2O)n[nH]1	3.7	-0.2	23.0	4.9
SMILES	procasp3 activ	PolyA inhibitor	AHR act	procasp7 counter
O=C(NC1CCCCC1)c1ccc2c(c1)OCCO2	-1.6	-0.1	12.3	-6.1
CCCc1nn(C)c(C(=O)Nc2cccc(Cl)c2)c1Cl	12.5	15.1	88.8*	-2.9
O=C(c1cccn2c(=O)c3cc(Cl)ccc3nc12)N1CCOCC1	4.9	8.2	90.7*	-1.8
Oc1ccc(-c2nccc(-c3cccs3)n2)cc1	-5.0	-11.6	69.8*	1.5
O=C(COC(=O)Cc1ccc(S(=O)(=O)N2CCOCC2)s1)Nc1ccc2c(c1)OCO2	5.7	105.7*	-0.1	4.6
CCCCc1nnc(NC(=O)C(=O)OCC)s1	-0.3	18.5	-1.8	8.1
O=C1c2ccccc2C(=O)N1OCc1ccccc1	-9.1	-5.4	90.2*	0.6
O=C(NNC1=Nc2ccccc2SC1)c1cccc([N+](=O)[O-])c1	1.1	13.3	48.5*	3.6
CCOC(=O)C1CCN(c2c(NCc3ccc(C(=O)N(C)Cc4ccccc4)cc3)c(=O)c2=O)CC1	2.3	-8.4	-0.7	1.6
Cc1cccc2[nH]c3c(N4CC=C(c5ccc(F)cc5)CC4)ncnc3c12	1.8	3.6	16.0	-4.1
CCOC(=O)c1oc2ccc(Cl)cc2c1NC(C)=O	4.9	11.3	-0.4	2.2
Cc1ccc(CN2CCC(n3nccc3NC(=O)c3ccccc3C)CC2)o1	-9.0	-16.8	4.8	-5.1
CCN(CCS(=O)(=O)c1ccc(Cl)cc1)C(=O)Nc1ccccc1	16.3	9.0	0.5	2.8
COCCNC(=S)N/N=C(\C)c1ccc(-n2ccnc2)cc1	-2.8	26.0	86.8*	-3.4
COc1ccccc1/C=C/C(=O)Nc1nc(N)n(-c2ccccc2)n1	4.6	-2.2	78.1*	-0.4
NNC(=O)c1nc(Cl)c(Cl)c(N)c1Cl	3.3	-0.2	77.0*	-0.7
Nc1c(Cl)cc(-c2csc(N3CCCC3c3nc4cc(Cl)c(Cl)cc4n3CCCO)n2)cc1Cl (stereo not drawn)	-16.6	-6.5	16.5	-21.4
COc1ccc2cc(-c3cc(C(=O)O)c4ccccc4n3)ccc2c1	-1.3	16.0	-14.2	11.7
Cc1ccc(-c2nc3cccnc3s2)cc1NS(=O)(=O)c1cccs1	-0.2	-4.8	58.9*	2.6
CCOc1ccc(S(=O)(=O)N2CCCC(C(=O)Nc3cccc(C)c3)C2)cc1 (stereo not drawn)	-4.0	17.4	1.1	3.5
Cc1ccc2nc(Cl)c(/C=N/Nc3ccc(C(=O)O)cc3)cc2c1	-15.0	u	21.8	-10.9
CCN(CC(=O)NCc1ccc(Cl)cc1)C(=O)C(C)Sc1ccccc1 (stereo not drawn)	0.2	0.0	-0.5	3.9
C=CCc1c(C)nc(C)nc1N/N=C/c1ccc(N(C)C)cc1	-15.6	4.5	78.9*	-4.8
C=C1N(c2cccc(Cl)c2)C(=O)OC1(C)C	-2.5	3.5	0.5	8.0
COc1cc2c(cc1OC)/C(=C/c1ccc(Cl)cc1)C(=O)OC2	6.2	-47.0	58.9*	-2.0
SMILES	procasp3 activ	PolyA inhibitor	AHR act	procasp7 counter
CCOC(=O)Cc1nn(Cc2nc(-c3ccc(C)cc3)cs2)c(=O)c2ccccc12	0.6	11.5	3.0	15.1
COc1ccccc1/C=C/C(=O)OCC(=O)NCc1ccc2c(c1)OCO2	8.4	x	0.1	-7.4
Cn1c(-[n+]2c(-c3ccccc3)cc(-c3ccccc3)cc2-c2ccccc2)nc2c([N+](=O)[O-])cccc21	-4.5	-20.3	68.4*	-5.7
O=C(/C(=C/c1ccc(Cl)cc1)c1nc2ccccc2[nH]1)c1cccs1	6.5	-64.3	58.4*	0.9
Nc1c2c(nc3sc4c(c13)CCCC4)CCCCCC2	-6.7	-1.6	49.4*	-0.1
O=c1[nH][nH]c(=O)n1-c1ccccc1	-1.8	6.6	-0.2	11.7
CCCCNC(=O)COn1nnc2ccc(S(=O)(=O)N3CCOCC3)cc21	-0.4	8.6	-1.8	-0.6
O=C(NCCCn1ccnc1)c1noc2c1CCc1ccccc1-2	6.7	-8.1	28.5	-0.6
